Results reported in PMC7826402 (Proceedings of the National Academy of Sciences of the …, 2021).

Legend:
CXCR4 [1] = conditions: cited from earlier work
CCR5 = conditions: cited from earlier work
[2] = system: GPR15-mediated SIVmac239 infection; assay: Inhibition of GPR15-mediated SIVmac239 infection of GHOST-GPR15 cells; type: cell-based, SIVmac239 in human osteosarcoma (GHOST) cells
In short: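 GHOST-GPR15 cells were seeded, cultured overnight and treated with test peptide for 2 h at 37 °C. They were then infected with SIVmac239 carrying Firefly luciferase in place of nef. Three days post-infection, cells were lysed and luciferase activity (RLU) was measured. Runs were at least in triplicate (mean ± SEM), and IC₅₀ was derived from increasing peptide concentrations.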

GPR15 [3] = assay: GPR15 cell surface down-modulation in GHOST-GPR15 and CEM-M7 cells; type: cell-based, human
GPR15 [4] = assay: Calcium release in GPR15-expressing CHO cells; type: cell-based; conditions: CHO cells with human GPR15 and Gα16; aequorin; quadruplicate
GPR15 [5] = assay: GPR15 surface expression on PBMCs; type: cell-based, human; conditions: 10 µM, 1 h at 37°C; FACS; n = 3 donors
CXCR4 [6] = assay: CXCR4 surface expression on PBMCs; type: cell-based, human; conditions: 10 µM, 1 h at 37°C; FACS; n = 3 donors
[7] = system: CXCR4-mediated HIV-1 infection; assay: CXCR4-tropic HIV-1 NL4-3 infection of GHOST-CXCR4 cells; type: cell-based, HIV-1 in human osteosarcoma (GHOST) cells; conditions: GHOST-CXCR4, HIV-1 NL4-3; three experiments

Molecule: CXCL-12/SDF-1: chemokine ligand of CXCR4
- inhibition of CXCR4-mediated HIV-1 infection by chemokine ligand (CXCR4 [1]): inhibit CCR5- or CXCR4-mediated HIV-1 infection, respectively

Molecule: Maraviroc [reference compound]
- antagonism of chemokine signaling via CCR5 (CCR5): antagonize chemokine signaling via these GPCRs

Molecule: GPR15L: agonistic chemokine ligand of GPR15 (KRRPAKAWSGRRTRLCCHRVPSPNSTNLKGHHVRLCKPCKLEPEPRLWVVPGALPQV; UniProt Q6UWK7 25-81, looked up)
- effect of GPR15L on antiviral activity of CysC95-146 ([2]; GHOST-GPR15 treated with CysC95-146 in presence or absence of GPR15L, SIVmac239 luciferase reporter): did not enhance the antiviral activity of CysC95-146
- inhibitory effect on HIV and SIV entry ([2]; overall statement (Discussion)): little if any inhibitory effect on HIV and SIV entry
- GPR15 cell surface expression (GPR15 [3]; GHOST-GPR15 and CEM-M7 cells, 30 min at 37°C or 4°C, flow cytometry): induced down-regulation of GPR15 from the surface of GHOST-GPR15 and CEM-M7 cells
- GPR15 receptor internalization on ice (GPR15 [3]; cells kept on ice (4°C)): strongly reduced
- calcium release (GPR15 signaling) (GPR15 [4]): GPR15 signaling was confirmed
- reduction of GPR15 cell surface expression on PBMCs (GPR15 [5]): ~40%
- CXCR4 surface expression on PBMCs (CXCR4 [6]): induced significant down-modulation of CXCR4
- inhibition of CXCR4-mediated HIV-1 infection [7]: neither CysC95-146 nor GPR15L inhibited CXCR4-mediated HIV-1 infection

Molecule: c1cc(CN2CCCNCCNCCCNCC2)ccc1CN1CCCNCCNCCCNCC1 [AMD3100, reference compound]
- inhibition of CXCR4-mediated HIV-1 infection [7]: in contrast to the small molecule inhibitor AMD3100, neither CysC95-146 nor GPR15L inhibited
- antagonism of chemokine signaling via CXCR4 (CXCR4 [1]): antagonize chemokine signaling via these GPCRs

B1: CCL5/RANTES: chemokine ligand of CCR5 (protein, UniProt P13501 24-91, looked up)
C-C motif chemokine 5: SPYSSDTTPCCFAYIARPLPRAHIKEYFYTSGKCSNPAVVFVTRKNRQVCANPEKKWVREYINSLEMS
- inhibition of CCR5-mediated HIV-1 infection by chemokine ligand (CCR5): inhibit CCR5- or CXCR4-mediated HIV-1 infection, respectively

B2: cystatin C: small (13 kDa) basic protein; human Cystatin C protein (purified, from human urine) (protein, UniProt P01034 27-146, looked up)
Cystatin-C: SSPGKPPRLVGGPMDASVEEEGVRRALDFAVGEYNKASNDMYHSRALQVVRARKQIVAGVNYFLDVELGRTTCTKTQPNLDNCPFHDQPHLKRKAFCSFQIYAVPWQGTMTLSKSTCQDA
- inhibition of GPR15-mediated SIVmac239 infection (in words) ([2]; GHOST-GPR15 cells, SIVmac239 F-Luc, peptide preincubation 1 – 2 h 37 °C, 3 dpi): little inhibitory effect
